Experimental data pooled from the literature.
Lines come from different studies, so protocols differ.
RET V804M: Proto-oncogene tyrosine-protein kinase receptor Ret (RET, Homo sapiens, UniProt P07949, V804M)
RET: Proto-oncogene tyrosine-protein kinase receptor Ret (RET, Homo sapiens, UniProt P07949)
RET V804L: Proto-oncogene tyrosine-protein kinase receptor Ret (RET, Homo sapiens, UniProt P07949, V804L)

| SMILES | target | assay | setting | endpoint | value |
| --- | --- | --- | --- | --- | --- |
| CC/C(=N\NC(=O)NCc1cccc(O)c1)c1ccc(O)c(C)c1O | Proto-oncogene tyrosine-protein kinase receptor Ret (RET, Homo sapiens, UniProt P07949, Y791F) | enzyme activity, inhibitor | 0.1 µM | inhibition | 2.9% |
| CCCOc1ccc(OC)c(F)c1C(=O)c1ccc(C(=O)N[C@@H]2CNC[C@H]2NC(=O)c2ccc3[nH]ncc3c2)cc1 | RET V804M | enzyme activity, inhibitor | 10 µM | remaining activity | 4% |
| COc1ccnn2ncc(-c3ccnc(N(C)C)n3)c12 | RET | binding | 1 µM | remaining binding | 100% |
| COc1cc(-c2cc(-c3ccc(N4CCNCC4)cc3)cnc2N)cc(OC)c1OC | RET V804L | enzyme activity, inhibitor | 1 µM | inhibition | 5% |
| COCCOc1nc(-c2ccc(Cl)nc2)nc2c1CN(C(=O)c1ncn3ccccc13)CC2 | RET V804M | cell-free assay, competition with immobilised ligand | 0.1 µM | remaining binding | 89% |
| CC(=O)Nc1cccc2c1CCN(C(=O)CCNC(=O)c1ccsc1)C2 | RET | enzyme activity, inhibitor, radiometric | 0.1 µM | remaining activity | 104% |
| Cc1ccc(C(=O)Nc2ccc(CN3CCN(C)CC3)c(C(F)(F)F)c2)cc1C#Cc1cnc2cccnn12 | RET V804M | enzyme activity | 23.5 nM | remaining activity | 8.4% |
| CCOCCn1cc(C(=O)Nc2ccc(-n3nc(-c4cccnc4)cc3C(F)(F)F)cn2)ccc1=O | RET | cell-free assay, competition with immobilised ligand | 1 µM | remaining binding | 83% |
| Cc1cccc(NC(=O)CNC(=O)c2ccccc2NS(=O)(=O)c2ccc3[nH]c(=O)[nH]c3c2)c1C | RET | enzyme activity, inhibitor, radiometric | 10 µM | remaining activity | 85.9% |
| Cc1cc(NC(=O)c2cccc3cc(-c4cccc5[nH]nc(N)c45)ccc23)ccc1F | RET V804M | enzyme activity, inhibitor | 0.1 µM | activity vs control | 117% |
| COCC(=O)Nc1cc(C(=O)NCc2ccc(C)c(F)c2)cc2ncn(CCc3ccccc3)c12 | RET | enzyme activity, inhibitor, radiometric | 0.1 µM | remaining activity | 133% |
| O=c1nc(-c2ccccn2)sc2ccccc12 | RET V804M | binding, competition with immobilised ligand | 1 µM | remaining binding | 100% |
| COc1cccc(Nc2nc(C)c(C(=O)Nc3ccc4c(c3)OCO4)s2)c1 | RET | enzyme activity, inhibitor, radiometric | 0.1 µM | remaining activity | 129% |
| Nc1ncnc2occ(-c3ccc(NC(=O)Nc4cc(C(F)(F)F)ccc4F)cc3)c12 | RET V804L | cell-free assay | 20 µM | remaining signal | 0% |
| Nc1cnc(N2CCc3cc(S(=O)(=O)Nc4c(F)cc(Cl)cc4F)cc(N4CCCC4=O)c32)nc1 | RET | cell-free assay, competition with immobilised ligand | 1 µM | remaining binding | 89% |
| Cc1cc(NC(=O)Nc2c(NC3CCCC3)c3ccccc3oc2=O)ccc1Br | RET | enzyme activity, inhibitor, radiometric | 10 µM | remaining activity | 67.7% |
| Cc1ccc(NC(=O)c2ccc(C)c(C(F)(F)F)c2)cc1C#Cc1nn(C2CCC(O)CC2)c2ncnc(N)c12 (centres unmarked) | RET V804M | cell-free assay | 10 µM | remaining signal | -2% |
| Cc1cc(C)c(-n2ccn3nc(-c4cccnc4)cc23)cc1NC(=O)c1cc(C#N)cc(S(F)(F)(F)(F)F)c1 | RET V804L | cell-free assay, competition with immobilised ligand | 0.1 µM | remaining binding | 93.6% |

| SMILES | target | assay | setting | endpoint | value |
| --- | --- | --- | --- | --- | --- |
| c1cnn2ncc(-c3ccnc(N4CCC45COC5)n3)c2c1 | RET V804M | binding | 1 µM | remaining binding | 100% |
| CCN(CC)CCNC(=O)c1c(C)[nH]c(/C=C2\C(=O)Nc3ccc(F)cc32)c1C | RET | cell-free assay | 0.5 µM | remaining signal | 3.43% |
| CCS(=O)(=O)c1cc2cc(C[C@](O)(CC(C)(C)c3ccc(F)cc3C(N)=O)C(F)(F)F)[nH]c2cn1 | RET V804L | cell-free assay, competition with immobilised ligand | 1 µM | remaining binding | 100% |
| Cc1cnn2ncc(-c3ccnc(N(C)C)n3)c2c1 | RET | binding | 1 µM | remaining binding | 69% |
| COc1ccc(COc2ccc(Cc3cnc(N)nc3N)cc2OC)cc1 | RET | cell-free assay | 0.5 µM | remaining signal | 108% |
| C[C@H]1CCN(c2nccc(-c3cnn4ncccc34)n2)C1 | RET V804M | binding | 1 µM | remaining binding | 84% |
| Nc1nc(SCC(=O)Nc2ccc3c(c2)OCO3)[nH]c(=O)c1NC(=O)c1ccc(F)c(F)c1 | RET | enzyme activity, inhibitor, radiometric | 0.1 µM | remaining activity | 109% |
| O=C1NC(c2ccccn2)Sc2ccccc21 (centres unmarked) | RET V804M | cell-free assay, competition with immobilised ligand | 1 µM | remaining binding | 86% |
| N[C@H]1CCN(c2nccc(-c3cnn4ncccc34)n2)C1 | RET V804L | binding | 1 µM | remaining binding | 93% |
| O=C(NCc1ncc(C(F)(F)F)cc1Cl)c1ccc2c(c1)C1(CCS(=O)(=O)CC1)[C@@H](C1CC1)N2S(=O)(=O)c1ccc(F)cc1 | RET V804M | cell-free assay, competition with immobilised ligand | 1 µM | remaining binding | 100% |
| COc1ccc(CN2C3CC2CN(c2ccc(-c4cc(OCC(C)(C)O)cn5ncc(C#N)c45)cn2)C3)cn1 | RET | thermal stability, DSF | 10 µM | ΔTm | 9.5 °C |
| CN(C)c1ncc(F)c(-c2cnn3ncccc23)n1 | RET V804L | binding | 1 µM | remaining binding | 91% |
| Cc1ccc(C(=O)NCc2ccsc2)cc1C#Cc1cn(C(C)C)c2ncnc(N)c12 | RET | enzyme activity, inhibitor | 1 µM | activity vs control | 4% |
| COc1ccc(OC)c(NC(=O)Nc2cc(OC)c3nc(NC(=O)c4ccccc4)sc3c2)c1 | RET | enzyme activity, inhibitor, radiometric | 0.1 µM | remaining activity | 114% |
| CO[C@]1(C(=O)N[C@@H](C)c2ccc(-n3cc(F)cn3)nc2)CC[C@H](c2nc(C)cc(Nc3cc(C)[nH]n3)n2)CC1 | Proto-oncogene tyrosine-protein kinase receptor Ret (RET, Homo sapiens, UniProt P07949, L772A) | thermal stability, DSF | 10 µM | ΔTm | 11.7 °C |
| COc1ccc(NC(=O)Nc2cc(C)c3nc(NC(=O)c4ccccc4)sc3c2)c(OC)c1 | RET | enzyme activity, inhibitor, radiometric | 0.1 µM | remaining activity | 133% |
| O=C1NC(=O)c2cc(Nc3ccc(F)cc3)c(Nc3ccc(F)cc3)cc21 | RET | cell-free assay | 0.5 µM | remaining signal | 104% |
